# Key:
# [1] = biological target: C-C chemokine receptor type 5 (Homo sapiens, UniProt P51681); test: Inhibitory concentration for displacement of [125I]-MIP-1 alpha from recombinant human CC chemokine receptor 5 (CCR5) expressed in CHO cell; format: cell-based
# In short: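 Competitive binding to CCR5 on CHO cell membranes, read as displacement of [125I]-labeled MIP-1α. IC50 values are means of triplicate determinations. Standard errors were normally <15% within an assay. Assay-to-assay variation was within ±2-fold, judged from a standard compound.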
# [2] = in vivo; details: rat
# [3] = test system: HeLa; test: Antiviral activities in a cell culture HIV-1 infectivity inhibition assay using HeLa cells; format: functional; details: Homo sapiens
# [4] = in vivo; details: rat, plasma
# [5] = in vivo; details: rat; remark: listed apart in the source
# [6] = test system: HeLa; test: Antiviral activities in a cell culture HIV-1 infectivity inhibition assay using HeLa cells plus 50% normal human serum; format: functional
# Sequence of C-C chemokine receptor type 5 (P51681 whole entry): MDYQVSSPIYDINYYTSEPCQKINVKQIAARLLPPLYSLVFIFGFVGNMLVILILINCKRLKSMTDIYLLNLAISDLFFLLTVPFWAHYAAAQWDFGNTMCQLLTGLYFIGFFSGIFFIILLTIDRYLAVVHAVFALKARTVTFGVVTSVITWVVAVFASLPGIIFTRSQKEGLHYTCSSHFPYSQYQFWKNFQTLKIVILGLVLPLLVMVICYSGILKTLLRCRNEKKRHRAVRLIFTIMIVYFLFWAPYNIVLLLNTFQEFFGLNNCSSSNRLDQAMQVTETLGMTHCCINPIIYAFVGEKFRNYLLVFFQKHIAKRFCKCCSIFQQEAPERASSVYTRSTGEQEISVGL
SMILES,IC50 [1],half-life [2],IC90 [3],clearance [4],bioavailability [5],IC90 [6]
CCn1nc(Cc2ccc(-c3ccccc3)cc2)cc1C1CCN(C[C@H]2CN([C@@H](C(=O)O)C(C)C)C[C@@H]2c2cccc(F)c2)CC1,0.3 nM,5.7 h,< 0.14 nM,0.0192 L/h/kg,26%,100 nM
CCn1nc(Cc2ccc(OC(C)(C)C)cc2)cc1C1CCN(C[C@H]2CN([C@@H](C(=O)O)C3CCCCC3)C[C@@H]2c2cccc(F)c2)CC1,0.5 nM,1 h,< 0.14 nM,1.62 L/h/kg,19%,11 nM
CCOc1ccc(Cc2cc(C3CCN(C[C@H]4CN([C@@H](C(=O)O)[C@@H](C)CC)C[C@@H]4c4cccc(F)c4)CC3)n(CC)n2)cc1,0.6 nM,0.98 h,< 0.14 nM,0.264 L/h/kg,5.9%,33 nM
CC[C@H](C)[C@H](C(=O)O)N1C[C@H](CN2CCC(c3cc(Cc4ccc(C(C)(C)C)cc4)nn3CC)CC2)[C@@H](c2cccc(F)c2)C1,0.3 nM,1.4 h,0.4 nM,0.096 L/h/kg,9.2%,11 nM
CCn1nc(Cc2ccc(OC(C)C)cc2)cc1C1CCN(C[C@H]2CN([C@@H](C(=O)O)C(C)(C)C)C[C@@H]2c2cccc(F)c2)CC1,0.7 nM,1.4 h,< 0.14 nM,0.0588 L/h/kg,49%,11 nM
CCn1nc(Cc2ccc(S(C)(=O)=O)cc2)cc1C1CCN(C[C@H]2CN([C@@H](C(=O)O)C(C)C)C[C@@H]2c2cccc(F)c2)CC1,3.5 nM,0.38 h,3.7 nM,0.66 L/h/kg,5.4%,33 nM
CC[C@H](C)[C@H](C(=O)O)N1C[C@H](CN2CCC(c3cc(Cc4ccc(OC5CC5)cc4)nn3CC)CC2)[C@@H](c2cccc(F)c2)C1,0.3 nM,1 h,< 0.14 nM,0.114 L/h/kg,36%,11 nM
CCn1nc(Cc2ccc(C(C)(C)C)cc2)cc1C1CCN(C[C@H]2CN([C@@H](C(=O)O)C(C)(C)C)C[C@@H]2c2cccc(F)c2)CC1,0.4 nM,2.5 h,0.4 nM,0.066 L/h/kg,77%,33 nM
CCn1nc(Cc2ccc(-c3ccccc3)cc2)cc1C1CCN(C[C@H]2CN([C@@H](C(=O)O)C(C)(C)C)C[C@@H]2c2cccc(F)c2)CC1,0.6 nM,8.9 h,1.2 nM,0.0138 L/h/kg,33%,100 nM
CCn1nc(Cc2cccc(F)c2)cc1C1CCN(C[C@H]2CN([C@@H](C(=O)O)C(C)C)C[C@@H]2c2cccc(F)c2)CC1,1.3 nM,0.8 h,11 nM,0.234 L/h/kg,40%,300 nM
CC[C@@H](C)[C@H](C(=O)O)N1C[C@H](CN2CCC(c3cc(Cc4ccc(OC(C)(C)C)cc4)nn3CC)CC2)[C@@H](c2cccc(F)c2)C1,1.6 nM,2.7 h,< 0.14 nM,0.0582 L/h/kg,23%,3.7 nM
CC[C@H](C)[C@H](C(=O)O)N1C[C@H](CN2CCC(c3cc(Cc4ccc(OC5CCC5)cc4)nn3CC)CC2)[C@@H](c2cccc(F)c2)C1,1.3 nM,1.2 h,< 0.14 nM,0.162 L/h/kg,68%,11 nM
CCn1nc(Cc2ccc(F)cc2)cc1C1CCN(C[C@H]2CN([C@@H](C(=O)O)C(C)C)C[C@@H]2c2cccc(F)c2)CC1,1.1 nM,0.91 h,11 nM,0.456 L/h/kg,7.8%,> 300 nM
CC[C@@H](C)[C@H](C(=O)O)N1C[C@H](CN2CCC(c3cc(Cc4ccc(OC5CCC5)cc4)nn3CC)CC2)[C@@H](c2cccc(F)c2)C1,0.4 nM,2.1 h,< 0.14 nM,0.045 L/h/kg,26%,33 nM
CCCCOc1ccc(Cc2cc(C3CCN(C[C@H]4CN([C@@H](C(=O)O)[C@@H](C)CC)C[C@@H]4c4cccc(F)c4)CC3)n(CC)n2)cc1,1 nM,1.2 h,0.4 nM,0.288 L/h/kg,22%,11 nM
CC[C@@H](C)[C@H](C(=O)O)N1C[C@H](CN2CCC(c3cc(Cc4ccc(C(C)(C)C)cc4)nn3CC)CC2)[C@@H](c2cccc(F)c2)C1,0.8 nM,,1.2 nM,,,300 nM

SMILES,IC50 [1],half-life [2],IC90 [3],clearance [4],bioavailability [5],IC90 [6]
CCCCOc1ccc(Cc2cc(C3CCN(C[C@H]4CN([C@@H](C(=O)O)C5CCCCC5)C[C@@H]4c4cccc(F)c4)CC3)n(CC)n2)cc1,0.8 nM,,0.4 nM,,,33 nM
CCCOc1ccc(Cc2cc(C3CCN(C[C@H]4CN([C@@H](C(=O)O)[C@H](C)CC)C[C@@H]4c4cccc(F)c4)CC3)n(CC)n2)cc1,1.2 nM,,1.2 nM,,,300 nM
CC[C@@H](C)[C@H](C(=O)O)N1C[C@H](CN2CCC(c3cc(Cc4ccc(OC(F)(F)F)cc4)nn3CC)CC2)[C@@H](c2cccc(F)c2)C1,0.6 nM,,1.2 nM,,,100 nM
CCn1nc(Cc2ccc(OC)c(C#N)c2)cc1C1CCN(C[C@H]2CN([C@@H](C(=O)O)C(C)C)C[C@@H]2c2cccc(F)c2)CC1,0.8 nM,,1.2 nM,,,300 nM
CC[C@H](C)[C@H](C(=O)O)N1C[C@H](CN2CCC(c3cc(Cc4cccc(C#N)c4)nn3CC)CC2)[C@@H](c2cccc(F)c2)C1,0.9 nM,,< 0.14 nM,,,11 nM
CC[C@H](C)[C@H](C(=O)O)N1C[C@H](CN2CCC(c3cc(CC4CCCCC4)nn3CC)CC2)[C@@H](c2cccc(F)c2)C1,1.2 nM,,1.2 nM,,,300 nM
CCCOc1ccc(Cc2cc(C3CCN(C[C@H]4CN([C@@H](C(=O)O)C5CCCCC5)C[C@@H]4c4cccc(F)c4)CC3)n(CC)n2)cc1,0.7 nM,,1.2 nM,,,100 nM
CCn1nc(Cc2ccc(OC3CC3)cc2)cc1C1CCN(C[C@H]2CN([C@@H](C(=O)O)C(C)C)C[C@@H]2c2cccc(F)c2)CC1,1 nM,,1.2 nM,,,300 nM
CC[C@H](C)[C@H](C(=O)O)N1C[C@H](CN2CCC(c3cc(Cc4ccc(OC)c(C#N)c4)nn3CC)CC2)[C@@H](c2cccc(F)c2)C1,0.5 nM,,< 0.14 nM,,,33 nM
CCn1nc(Cc2cccc(C#N)c2)cc1C1CCN(C[C@H]2CN([C@@H](C(=O)O)C(C)C)C[C@@H]2c2cccc(F)c2)CC1,1.7 nM,,3.7 nM,,,100 nM
CCn1nc(Cc2cccnc2)cc1C1CCN(C[C@H]2CN([C@@H](C(=O)O)C(C)C)C[C@@H]2c2cccc(F)c2)CC1,13.1 nM,,11 nM,,,300 nM
CCn1nc(Cc2ccc(O)cc2)cc1C1CCN(C[C@H]2CN([C@@H](C(=O)O)C(C)(C)C)C[C@@H]2c2cccc(F)c2)CC1,1.1 nM,,0.4 nM,,,11 nM
CCCCOc1ccc(Cc2cc(C3CCN(C[C@H]4CN([C@@H](C(=O)O)[C@H](C)CC)C[C@@H]4c4cccc(F)c4)CC3)n(CC)n2)cc1,0.8 nM,,3.7 nM,,,100 nM
CC[C@H](C)[C@H](C(=O)O)N1C[C@H](CN2CCC(c3cc(Cc4ccc(OC(F)F)cc4)nn3CC)CC2)[C@@H](c2cccc(F)c2)C1,0.3 nM,,< 0.14 nM,,,11 nM
CCn1nc(Cc2ccc(OC)c(C#N)c2)cc1C1CCN(C[C@H]2CN([C@@H](C(=O)O)C(C)(C)C)C[C@@H]2c2cccc(F)c2)CC1,0.9 nM,,< 0.14 nM,,,33 nM

# — ChEMBL document CHEMBL1147446, “Antagonists of human CCR5 receptor containing 4-(pyrazolyl)piperidine side chains. Part 3: SAR studies on the benzylpyrazole segment” (Bioorg Med Chem Lett, 2004)
